# Reference: ChEMBL document CHEMBL4732065 (Eur J Med Chem, 2021)
# Species on record: Homo sapiens
# Assay: Selectivity index, ratio of IC50 for recombinant human CYP1A1 to IC50 for recombinant human CYP1B1
row,SMILES,Ratio IC50
1,COc1ccc(OC)c2c1c(OC)cc1c(=O)cc(-c3cncc(C(=O)O)c3)oc12,2.9
2,COc1ccc(OC)c2c1c(OC)cc1c(=O)cc(-c3ccc4ncccc4c3)oc12,11.6
3,COc1ccc(OC)c2c1c(OC)cc1c(=O)cc(-c3ccc(O)nc3)oc12,> 1.5
4,COc1ccc(OC)c2c1c(OC)cc1c(=O)cc(-c3cccc(N4CCOCC4)c3)oc12,8.9
5,COc1ccc(OC)c2c1c(OC)cc1c(=O)cc(-c3cc4ccccc4o3)oc12,11.6
6,COc1ccc(OC)c2c1c(OC)cc1c(=O)cc(-c3cncc(O)c3)oc12,7.9
7,COc1ccc(OC)c2c1c(OC)cc1c(=O)cc(-c3ccc4ccccc4n3)oc12,118
8,COc1ccc(OC)c2c1c(OC)cc1c(=O)cc(-c3ccnc(Cl)c3)oc12,83.3
9,COc1ccc(OC)c2c1c(OC)cc1c(=O)cc(-c3ccnc(Br)c3)oc12,58.5
10,COc1ccc(OC)c2c1c(OC)cc1c(=O)cc(-c3ccnc(F)c3)oc12,41.8
11,COc1ccc(OC)c2c1c(OC)cc1c(=O)cc(-c3ccccn3)oc12,9
12,COc1ccc(OC)c2c1c(OC)cc1c(=O)cc(-c3cccnc3Br)oc12,0.9
13,COc1ccc(OC)c2c1c(OC)cc1c(=O)cc(-c3ccc(Br)cn3)oc12,29.9
14,COc1ccc(OC)c2c1c(OC)cc1c(=O)cc(-c3cccnc3N)oc12,0.8
15,COc1ccc(OC)c2c1c(OC)cc1c(=O)cc(-c3cc(Cl)ccn3)oc12,11.8
16,COc1ccc(OC)c2c1c(OC)cc1c(=O)cc(-c3cccc(Cl)n3)oc12,19
17,COc1ccc(OC)c2c1c(OC)cc1c(=O)cc(-c3ccnc(N)c3)oc12,0.7

# Molecular target: T1, Cytochrome P450 1A1 (Homo sapiens, UniProt P04798)
# T1 sequence (P04798 whole entry): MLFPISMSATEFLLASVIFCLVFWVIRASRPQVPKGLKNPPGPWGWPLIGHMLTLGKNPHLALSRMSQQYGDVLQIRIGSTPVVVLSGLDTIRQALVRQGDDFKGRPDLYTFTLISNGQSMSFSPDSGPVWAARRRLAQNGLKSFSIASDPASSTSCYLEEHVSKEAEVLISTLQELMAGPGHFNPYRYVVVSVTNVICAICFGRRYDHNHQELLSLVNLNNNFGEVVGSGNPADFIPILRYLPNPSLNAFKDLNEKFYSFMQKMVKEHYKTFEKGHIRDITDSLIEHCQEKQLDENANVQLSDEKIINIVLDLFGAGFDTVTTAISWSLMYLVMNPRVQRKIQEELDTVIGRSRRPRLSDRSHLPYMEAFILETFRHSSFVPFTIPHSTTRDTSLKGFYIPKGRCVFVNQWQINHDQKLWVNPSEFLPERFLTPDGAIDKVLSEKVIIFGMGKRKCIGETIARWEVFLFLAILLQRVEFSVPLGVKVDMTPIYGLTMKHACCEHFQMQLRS
# Assay: Inhibition of recombinant human CYP1A1 using 7-ethoxyresorufin as substrate after 15 mins in presence of NADP+ by EROD assay
# Type: ADME
# Procedure, shortened: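 Recombinant human CYP1 Supersomes co-expressing P450 reductase; 20 fmol CYP1B1, 10 fmol CYP1A1 or 60 fmol CYP1A2 per well. Incubated at 37 °C (1B1 35 min, 1A1 15 min, 1A2 50 min). Stopped with cold methanol; fluorescence read at 544/590 nm; triplicates.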
row,SMILES,IC50 [nM]
1,COc1ccc(OC)c2c1c(OC)cc1c(=O)cc(-c3cncc(C(=O)O)c3)oc12,85.8
2,COc1ccc(OC)c2c1c(OC)cc1c(=O)cc(-c3ccc4ncccc4c3)oc12,20.9
3,COc1ccc(OC)c2c1c(OC)cc1c(=O)cc(-c3ccc(O)nc3)oc12,> 1000
4,COc1ccc(OC)c2c1c(OC)cc1c(=O)cc(-c3cccc(N4CCOCC4)c3)oc12,132
5,COc1ccc(OC)c2c1c(OC)cc1c(=O)cc(-c3cc4ccccc4o3)oc12,10.1
6,COc1ccc(OC)c2c1c(OC)cc1c(=O)cc(-c3cncc(O)c3)oc12,80.9
7,COc1ccc(OC)c2c1c(OC)cc1c(=O)cc(-c3ccc4ccccc4n3)oc12,118
8,COc1ccc(OC)c2c1c(OC)cc1c(=O)cc(-c3ccnc(Cl)c3)oc12,91.6
9,COc1ccc(OC)c2c1c(OC)cc1c(=O)cc(-c3ccnc(Br)c3)oc12,26.9
10,COc1ccc(OC)c2c1c(OC)cc1c(=O)cc(-c3ccnc(F)c3)oc12,38.9
11,COc1ccc(OC)c2c1c(OC)cc1c(=O)cc(-c3ccccn3)oc12,5.4
12,COc1ccc(OC)c2c1c(OC)cc1c(=O)cc(-c3cccnc3Br)oc12,60.7
13,COc1ccc(OC)c2c1c(OC)cc1c(=O)cc(-c3ccc(Br)cn3)oc12,38.9
14,COc1ccc(OC)c2c1c(OC)cc1c(=O)cc(-c3cccnc3N)oc12,137
15,COc1ccc(OC)c2c1c(OC)cc1c(=O)cc(-c3cc(Cl)ccn3)oc12,9.9
16,COc1ccc(OC)c2c1c(OC)cc1c(=O)cc(-c3cccc(Cl)n3)oc12,5.7
17,COc1ccc(OC)c2c1c(OC)cc1c(=O)cc(-c3ccnc(N)c3)oc12,15.3

# Molecular target: T2, Cytochrome P450 1B1 (Homo sapiens, UniProt Q16678)
# T2 sequence (Q16678 whole entry): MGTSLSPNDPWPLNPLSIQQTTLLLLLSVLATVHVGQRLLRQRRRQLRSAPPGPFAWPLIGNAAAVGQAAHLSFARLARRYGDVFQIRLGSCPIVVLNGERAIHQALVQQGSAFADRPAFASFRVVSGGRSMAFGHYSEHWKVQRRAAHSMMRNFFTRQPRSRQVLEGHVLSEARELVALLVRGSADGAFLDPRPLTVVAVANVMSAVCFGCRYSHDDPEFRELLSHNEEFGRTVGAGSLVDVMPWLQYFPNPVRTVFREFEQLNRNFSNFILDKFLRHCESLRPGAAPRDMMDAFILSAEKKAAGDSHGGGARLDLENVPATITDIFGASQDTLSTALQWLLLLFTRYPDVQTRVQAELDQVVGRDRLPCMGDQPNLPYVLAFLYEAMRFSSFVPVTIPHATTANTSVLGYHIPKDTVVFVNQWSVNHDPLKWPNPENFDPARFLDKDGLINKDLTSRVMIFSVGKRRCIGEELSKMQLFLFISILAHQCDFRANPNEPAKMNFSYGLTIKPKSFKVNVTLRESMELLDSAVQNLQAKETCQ
# Assay: Inhibition of recombinant human CYP1B1 using 7-ethoxyresorufin as substrate after 35 mins in presence of NADP+ by EROD assay
# Procedure, shortened: (§1)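 Recombinant human CYP1 Supersomes co-expressing P450 reductase; 20 fmol CYP1B1, 10 fmol CYP1A1 or 60 fmol CYP1A2 per well. Incubated at 37 °C (1B1 35 min, 1A1 15 min, 1A2 50 min).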
row,SMILES,IC50 [nM]
1,COc1ccc(OC)c2c1c(OC)cc1c(=O)cc(-c3cncc(C(=O)O)c3)oc12,30.1
2,COc1ccc(OC)c2c1c(OC)cc1c(=O)cc(-c3ccc4ncccc4c3)oc12,1.8
3,COc1ccc(OC)c2c1c(OC)cc1c(=O)cc(-c3ccc(O)nc3)oc12,658
4,COc1ccc(OC)c2c1c(OC)cc1c(=O)cc(-c3cccc(N4CCOCC4)c3)oc12,14.9
5,COc1ccc(OC)c2c1c(OC)cc1c(=O)cc(-c3cc4ccccc4o3)oc12,0.87
6,COc1ccc(OC)c2c1c(OC)cc1c(=O)cc(-c3cncc(O)c3)oc12,10.3
7,COc1ccc(OC)c2c1c(OC)cc1c(=O)cc(-c3ccc4ccccc4n3)oc12,1
8,COc1ccc(OC)c2c1c(OC)cc1c(=O)cc(-c3ccnc(Cl)c3)oc12,1.1
9,COc1ccc(OC)c2c1c(OC)cc1c(=O)cc(-c3ccnc(Br)c3)oc12,0.46
10,COc1ccc(OC)c2c1c(OC)cc1c(=O)cc(-c3ccnc(F)c3)oc12,0.93
11,COc1ccc(OC)c2c1c(OC)cc1c(=O)cc(-c3ccccn3)oc12,0.6
12,COc1ccc(OC)c2c1c(OC)cc1c(=O)cc(-c3cccnc3Br)oc12,63.9
13,COc1ccc(OC)c2c1c(OC)cc1c(=O)cc(-c3ccc(Br)cn3)oc12,1.3
14,COc1ccc(OC)c2c1c(OC)cc1c(=O)cc(-c3cccnc3N)oc12,175
15,COc1ccc(OC)c2c1c(OC)cc1c(=O)cc(-c3cc(Cl)ccn3)oc12,0.84
16,COc1ccc(OC)c2c1c(OC)cc1c(=O)cc(-c3cccc(Cl)n3)oc12,0.3
17,COc1ccc(OC)c2c1c(OC)cc1c(=O)cc(-c3ccnc(N)c3)oc12,20.6

# Molecular target: T3, Cytochrome P450 1A2 (Homo sapiens, UniProt P05177)
# T3 sequence (P05177 whole entry): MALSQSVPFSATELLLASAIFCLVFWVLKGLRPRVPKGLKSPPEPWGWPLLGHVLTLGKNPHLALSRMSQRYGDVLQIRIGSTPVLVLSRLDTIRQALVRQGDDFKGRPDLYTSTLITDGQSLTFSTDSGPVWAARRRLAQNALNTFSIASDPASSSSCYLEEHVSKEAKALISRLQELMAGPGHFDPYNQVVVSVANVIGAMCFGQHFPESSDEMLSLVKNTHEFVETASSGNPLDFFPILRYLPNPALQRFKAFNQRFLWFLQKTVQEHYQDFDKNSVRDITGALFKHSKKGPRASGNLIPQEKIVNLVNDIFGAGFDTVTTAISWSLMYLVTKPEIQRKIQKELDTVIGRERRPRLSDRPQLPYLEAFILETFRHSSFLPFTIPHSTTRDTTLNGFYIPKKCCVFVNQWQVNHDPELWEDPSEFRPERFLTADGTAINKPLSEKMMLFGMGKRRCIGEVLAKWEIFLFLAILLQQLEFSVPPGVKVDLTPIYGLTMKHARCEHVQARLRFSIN
# Assay: Inhibition of recombinant human CYP1A2 using 7-ethoxyresorufin as substrate after 50 mins in presence of NADP+ by EROD assay
# Type: ADME
# Procedure, shortened: as §1
row,SMILES,IC50 [nM]
1,COc1ccc(OC)c2c1c(OC)cc1c(=O)cc(-c3cncc(C(=O)O)c3)oc12,> 1000
2,COc1ccc(OC)c2c1c(OC)cc1c(=O)cc(-c3ccc4ncccc4c3)oc12,> 1000
3,COc1ccc(OC)c2c1c(OC)cc1c(=O)cc(-c3ccc(O)nc3)oc12,> 1000
4,COc1ccc(OC)c2c1c(OC)cc1c(=O)cc(-c3cccc(N4CCOCC4)c3)oc12,> 1000
5,COc1ccc(OC)c2c1c(OC)cc1c(=O)cc(-c3cc4ccccc4o3)oc12,> 1000
6,COc1ccc(OC)c2c1c(OC)cc1c(=O)cc(-c3cncc(O)c3)oc12,> 1000
7,COc1ccc(OC)c2c1c(OC)cc1c(=O)cc(-c3ccc4ccccc4n3)oc12,> 1000
8,COc1ccc(OC)c2c1c(OC)cc1c(=O)cc(-c3ccnc(Cl)c3)oc12,> 1000
9,COc1ccc(OC)c2c1c(OC)cc1c(=O)cc(-c3ccnc(Br)c3)oc12,> 1000
10,COc1ccc(OC)c2c1c(OC)cc1c(=O)cc(-c3ccnc(F)c3)oc12,518
11,COc1ccc(OC)c2c1c(OC)cc1c(=O)cc(-c3ccccn3)oc12,108
12,COc1ccc(OC)c2c1c(OC)cc1c(=O)cc(-c3cccnc3Br)oc12,966
13,COc1ccc(OC)c2c1c(OC)cc1c(=O)cc(-c3ccc(Br)cn3)oc12,623
14,COc1ccc(OC)c2c1c(OC)cc1c(=O)cc(-c3cccnc3N)oc12,> 1000
15,COc1ccc(OC)c2c1c(OC)cc1c(=O)cc(-c3cc(Cl)ccn3)oc12,> 1000
16,COc1ccc(OC)c2c1c(OC)cc1c(=O)cc(-c3cccc(Cl)n3)oc12,349
17,COc1ccc(OC)c2c1c(OC)cc1c(=O)cc(-c3ccnc(N)c3)oc12,> 1000

# Species on record: Homo sapiens
# Assay: Selectivity index, ratio of IC50 for recombinant human CYP1A2 to IC50 for recombinant human CYP1B1
row,SMILES,Ratio IC50
1,COc1ccc(OC)c2c1c(OC)cc1c(=O)cc(-c3cncc(C(=O)O)c3)oc12,> 33.2
2,COc1ccc(OC)c2c1c(OC)cc1c(=O)cc(-c3ccc4ncccc4c3)oc12,> 556
3,COc1ccc(OC)c2c1c(OC)cc1c(=O)cc(-c3ccc(O)nc3)oc12,> 1.5
4,COc1ccc(OC)c2c1c(OC)cc1c(=O)cc(-c3cccc(N4CCOCC4)c3)oc12,> 67.1
5,COc1ccc(OC)c2c1c(OC)cc1c(=O)cc(-c3cc4ccccc4o3)oc12,> 1150
6,COc1ccc(OC)c2c1c(OC)cc1c(=O)cc(-c3cncc(O)c3)oc12,> 97.1
7,COc1ccc(OC)c2c1c(OC)cc1c(=O)cc(-c3ccc4ccccc4n3)oc12,> 1000
8,COc1ccc(OC)c2c1c(OC)cc1c(=O)cc(-c3ccnc(Cl)c3)oc12,> 909
9,COc1ccc(OC)c2c1c(OC)cc1c(=O)cc(-c3ccnc(Br)c3)oc12,> 2170
10,COc1ccc(OC)c2c1c(OC)cc1c(=O)cc(-c3ccnc(F)c3)oc12,557
11,COc1ccc(OC)c2c1c(OC)cc1c(=O)cc(-c3ccccn3)oc12,179
12,COc1ccc(OC)c2c1c(OC)cc1c(=O)cc(-c3cccnc3Br)oc12,15.1
13,COc1ccc(OC)c2c1c(OC)cc1c(=O)cc(-c3ccc(Br)cn3)oc12,479
14,COc1ccc(OC)c2c1c(OC)cc1c(=O)cc(-c3cccnc3N)oc12,> 5.7
15,COc1ccc(OC)c2c1c(OC)cc1c(=O)cc(-c3cc(Cl)ccn3)oc12,> 1190
16,COc1ccc(OC)c2c1c(OC)cc1c(=O)cc(-c3cccc(Cl)n3)oc12,1160
17,COc1ccc(OC)c2c1c(OC)cc1c(=O)cc(-c3ccnc(N)c3)oc12,> 48.5
